Assay results of several laboratories.
Cell line: ACHN
Read-out: cell growth or viability

| Compound | test | setting | measurement | value |
| --- | --- | --- | --- | --- |
| COc1cc(-c2ccc(-c3ccc(C(=N)N)nc3)s2)cc(OC)c1OC |  |  | GI50 | 1730 nM |
| COc1ccc(C(=O)/C=C/c2cc3c(cc2Br)OCO3)cc1S(N)(=O)=O | SRB | 10 µM | inhibition | 123% |
| COc1cccc(Oc2ccccc2NC(=O)CNC(=O)c2cccc3ccccc23)c1 | SRB | 48 h | GI50 | 398 nM |
| S=C([S][Au-][P+](CCCCCC[P+]([Au-][S]C(=S)n1cccn1)(c1ccccc1)c1ccccc1)(c1ccccc1)c1ccccc1)n1cccn1 |  |  | GI50 | 1450 nM |
| COc1ccc(-c2ccc(-c3ccc(C(=N)N)nc3)s2)cc1Cl |  |  | GI50 | 1770 nM |
| COc1ccc(C(=O)/C=C/c2ccccc2Br)cc1S(N)(=O)=O | SRB | 48 h | GI50 | 1800 nM |
| CC1=CC(=O)C(C(C)C)=CC1=O | CCK-8 | 48 h | IC50 | 53000 nM |
| Cc1cc(C)n(C(=S)[S][Au][PH](CCCCCC[PH]([Au][S]C(=S)n2nc(C)cc2C)(c2ccccc2)c2ccccc2)(c2ccccc2)c2ccccc2)n1 |  |  | GI50 | 752 nM |
